From ChEMBL document CHEMBL1212893, “Antiplasmodial triterpenoids from the fruits of neem, Azadirachta indica” (J Nat Prod, 2010)

Assays:
Plasmodium falciparum [1] = assay: Antiplasmodial activity against chloroquine-resistant Plasmodium falciparum W2 after 72 hrs by LDH assay; assay type: functional, organism-based; details: W2, 72 h
Procedure, shortened: (§1)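 P. falciparum grown in human A+ red cells at 5% hematocrit in RPMI 1640 with 1% AlbuMaxII, 0.01% hypoxanthine, 20 mM Hepes and 2 mM glutamine, at 37 °C under 1% O2/5% CO2/94% N2. Compounds dissolved in water or DMSO and diluted in medium. Growth read by pLDH. Values are mean ± SD of three experiments run in duplicate.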

Plasmodium falciparum [2] = assay: Antiplasmodial activity against chloroquine-sensitive Plasmodium falciparum D10 after 72 hrs by LDH assay; assay type: functional, organism-based; details: D10, 72 h; procedure, shortened: as §1

SMILES: CC(=O)O[C@@H]1C[C@H]2C(C)(C)C(=O)C=C[C@]2(C)[C@H]2CC[C@]3(C)C(=CC(=O)[C@H]3c3ccoc3)[C@@]21C [AZADIRADIONE]
- IC50 (Plasmodium falciparum [1]): 3.4 µM
- IC50 (Plasmodium falciparum [2]): 5.96 µM

SMILES: CC(=O)O[C@@H]1C[C@H]2C(C)(C)C(=O)C=C[C@]2(C)[C@H]2CC[C@]3(C)C(=CC[C@H]3c3ccoc3)[C@@]21C [AZADIRONE]
- IC50 (Plasmodium falciparum [1]): 1.21 µM
- IC50 (Plasmodium falciparum [2]): 1.63 µM

SMILES: CC1(C)C(=O)C=C[C@]2(C)[C@H]3CC[C@@]4(C)[C@H](c5ccoc5)OC(=O)[C@H]5O[C@]54[C@]3(C)[C@H](O)C[C@@H]12 [DEACETYLGEDUNIN]
- IC50 (Plasmodium falciparum [1]): 3.29 µM
- IC50 (Plasmodium falciparum [2]): 5.14 µM

SMILES: CC(=O)O[C@@H]1C[C@H]2C(C)(C)C(=O)C=C[C@]2(C)[C@H]2CC[C@]3(C)C(=CC(=O)[C@H]3[C@@H]3COC(O)C3)[C@@]21C (some centres undefined) [DESMETHYLLIMOCIN B]
- IC50 (Plasmodium falciparum [1]): 2.59 µM
- IC50 (Plasmodium falciparum [2]): 4.8 µM

SMILES: CC(=O)O[C@@H]1C[C@H]2C(C)(C)C(=O)C=C[C@]2(C)[C@H]2CC[C@@]3(C)[C@H](c4ccoc4)C(=O)[C@H]4O[C@]43[C@@]21C [EPOXYAZADIRADIONE]
- IC50 (Plasmodium falciparum [1]): 2.16 µM
- IC50 (Plasmodium falciparum [2]): 3.3 µM

SMILES: CC(=O)O[C@@H]1C[C@H]2C(C)(C)C(=O)C=C[C@]2(C)[C@H]2CC[C@@]3(C)[C@H](c4ccoc4)OC(=O)[C@H]4O[C@]43[C@@]21C [GEDUNIN]
- IC50 (Plasmodium falciparum [1]): 1.31 µM

SMILES: CC(=O)O[C@H]1CC(=O)C(C)(C)[C@@H]2C[C@@H](OC(C)=O)[C@@]3(C)C4=CC[C@@H]([C@@H]5COC(O)C5)[C@]4(C)CC[C@@H]3[C@@]12C (some centres undefined) [NEEMFRUITIN A]
- IC50 (Plasmodium falciparum [1]): 1.74 µM
- IC50 (Plasmodium falciparum [2]): 2.82 µM

SMILES: CC(=O)O[C@H]1O[C@@H]([C@@H]2OC2(C)C)C[C@H]1[C@@H]1CC=C2[C@]3(C)[C@H](O)C[C@H]4C(C)(C)C(=O)C=C[C@]4(C)[C@H]3CC[C@]21C [NEEMFRUITIN B]
- IC50 (Plasmodium falciparum [1]): 9.98 µM
- IC50 (Plasmodium falciparum [2]): 9.49 µM

SMILES: CC(=O)O[C@@H]1C[C@H]2C(C)(C)C(=O)C=C[C@]2(C)[C@H]2CC[C@]3(C)C(=CC[C@H]3[C@H]3CO[C@@H]([C@H](O)C(C)(C)O)C3)[C@@]21C [PROTOXYLOCARPIN G]
- IC50 (Plasmodium falciparum [1]): 2.4 µM
- IC50 (Plasmodium falciparum [2]): 5 µM

SMILES: CC(=O)O[C@@H]1C[C@H]2C(C)(C)C(=O)C=C[C@]2(C)[C@H]2CC[C@]3(C)C(=CC[C@H]3[C@H]3COC(O)(C(C)(C)O)[C@H](O)C3)[C@@]21C (some centres undefined) [SPICATIN]
- IC50 (Plasmodium falciparum [1]): 2.74 µM
- IC50 (Plasmodium falciparum [2]): 5.4 µM
